As a reminder, the inhibition is the share of the control response that was lost under treatment. A high value points to a response far below the control.

The structures appear in SMILES notation.

Type in all cases: functional
Assay [1] in a line: Percent inhibition of protein synthesis ([35S]methionine incorporation) at 5 uM concentration. A digest of the protocol: (§1)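 Confluent Balb/c 3T3 cells were synchronized in methionine-free, serum-free medium containing 10% spent medium. They were then stimulated with fresh methionine-free medium plus 10% fetal calf serum, with or without oligonucleotide at a final 5 or 50 μM. At set intervals, duplicate cultures were pulse-labeled 1 h with [35S]methionine (147 mCi/mmol) and TCA-insoluble cpm measured. % inhibition = 100[1 − treated cpm/untreated cpm].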

Assay [2] in a line: Percent inhibition of protein synthesis ([35S]methionine incorporation) at 50 uM concentration. In a few lines: as §1
Assay [3] relates to Nucleic Acid. In words: Percent inhibition of DNA synthesis ([Me-3H] thymidine incorporation) at 5 uM concentration. A digest of the protocol: (§2)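 Balb/c 3T3 cells were grown to confluence in Eagle's MEM with 10% fetal calf serum. They were synchronized in serum-free medium containing 10% spent medium, then stimulated with fresh medium plus 10% FCS, with or without oligonucleotide at a final 5 or 50 μM. At set intervals, duplicate cultures were pulsed 1 h with [3H]thymidine (40 Ci/mmol) and TCA-insoluble cpm counted. % inhibition = 100[1 − treated/control], using cpm summed over the control peak DNA-synthesis period (e.g. 15–16, 17–18, 19–20 h).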
Background: Uptake of a labelled nucleoside into DNA is a usual measure of proliferation.

The test system of assay [4] is Nucleic Acid. The experiment in a line: Percent inhibition of DNA synthesis ([Me-3H] thymidine incorporation) at 50 uM concentration. A digest of the protocol: as §2

`Nc1ncnc2c1ncn2[C@@H]1O[C@H](COP(=O)(O)O[C@@H]2[C@H](O)[C@@H](COP(=O)(O)O[C@@H]3[C@H](O)[C@@H](CO)O[C@H]3n3cnc4c(N)ncnc43)O[C@H]2n2cnc3c(N)ncnc32)[C@@H](O)[C@H]1O`: the inhibition in assay [1] turned out to be 0%; in assay [2], 14%; in assay [3], 14%; in assay [4], 48%.
In the case of `Nc1ncnc2c1ncn2[C@@H]1O[C@H](COP(=O)(O)O[C@@H]2[C@H](O)[C@@H](COP(=O)(O)O[C@@H]3[C@H](O)[C@@H](COP(=O)(O)OP(=O)(O)OP(=O)(O)O)O[C@H]3n3cnc4c(N)ncnc43)O[C@H]2n2cnc3c(N)ncnc32)[C@@H](O)[C@H]1O`, the inhibition in assay [1] is 11%; in assay [2], 21%; in assay [3] it was 11%; in assay [4], 27%.
On to `Nc1ncnc2c1ncn2[C@@H]1O[C@H](COP(=O)(O)O[C@@H]2[C@H](O)[C@@H](COP(=O)(O)O[C@@H]3[C@H](O)[C@@H](COP(=O)(O)O)O[C@H]3n3cnc4c(N)ncnc43)O[C@H]2n2cnc3c(N)ncnc32)[C@@H](O)[C@H]1O`, for which the inhibition in assay [1] stood at 0%; in assay [2] it was 33%; in assay [3] it was 15%; in assay [4], 54%.

The values are drawn from ChEMBL document CHEMBL1122405, “Structure--activity relationships for and potentiation of the antimitogenic activity of 2-5A core derived from 2-5A, a mediator of interferon action” (J Med Chem, 1983).
